The values below come from ChEMBL document CHEMBL1795237, “Total synthesis of largazole and analogues: HDAC inhibition, antiproliferative activity and metabolic stability” (Bioorg Med Chem, 2011).

Calls of active or inactive are those of the source. No cut-off for these calls is given here.

A short description of series [1]: Half life in mouse liver homogenates at 100 uM by UPLC/MS analysis. It counts as ADME, tissue-based. The procedure, abridged: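 Compound added to preincubated murine liver homogenate (tissue broken up in 10 mM Tris pH 7.4, 1:3 w:v) at 37 °C, final 100 μM. Samples taken at 0, 15, 30, 45, 60, 120 min, quenched in methanol, centrifuged 10,000g to remove protein. Supernatant analyzed by reversed-phase C18 UPLC with MeOH/water/0.05% TFA gradient; parent ions monitored by ESI MS selected ion recording.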

Series [2] deals with MCF7. Kind of series: Growth inhibition of human MCF7 cells. The class given is functional.
Series [3] addresses T1, Histone deacetylase (Homo sapiens) (UniProt Q13547+O15379+Q9UBN7+Q92769+Q9UQL6+Q8WUI4+Q9BY41+Q96DB2+P56524+Q9UKV0+Q969S8). Conditions: MDA-MB-231, 100 nM.
For series [4], the target named is T1, Histone deacetylase (Homo sapiens). As to conditions: MCF7, 100 nM.
Series [5] has the same target. As to conditions: SKBr3, 100 nM.

The half-life is the time in which the quantity being followed falls by half.

In the case of `CC(C)[C@@H]1NC(=O)[C@]2(C)CSC(=N2)c2csc(n2)CNC(=O)C[C@@H](/C=C/CCS)OC1=O` [LARGAZOLE THIOL], the half-life at 100 µM in series [1] turned out to be 51 min.

In series [2], `C[C@@]12CSC(=N1)c1csc(n1)CNC(=O)C[C@@H](/C=C/CCS)OC(=O)CCNC2=O` registered a GI of 5900 nM. In series [1], this molecule returned a half-life at 100 µM of at most 5 min.

In the case of `C[C@@]12CSC(=N1)c1csc(n1)CNC(=O)C[C@@H](/C=C/CCS)OC(=O)CNC2=O`, the GI in series [2] was determined as 2458 nM. Further, the half-life at 100 µM in series [1] was 32 min.

Take `CC(C)[C@H]1NC(=O)[C@]2(C)CSC(=N2)c2csc(n2)[C@@H](Cc2ccccc2)NC(=O)C[C@@H](/C=C/CCS)OC1=O`: the GI in series [2] is on record as 377 nM.

Consider `CCCCCCCC(=O)SCC/C=C/[C@@H]1CC(=O)NCc2nc(cs2)C2=N[C@@](C)(CS2)C(=O)N[C@@H](C(C)C)C(=O)O1` [LARGAZOLE], for which the GI in series [2] was 5 nM. Moreover, the inhibition result in series [3], in series [4] and in series [5] was “Active” throughout. In series [1], this molecule showed a half-life at 100 µM of at most 5 min.

Take `CC(C)[C@H]1NC(=O)C(C)(C)NC(=O)c2csc(n2)CNC(=O)C[C@@H](/C=C/CCS)OC1=O`: the GI in series [2] was over 10000 nM. This molecule displayed a half-life at 100 µM in series [1] of at most 5 min.

With `CC(C)[C@H]1NC(=O)[C@]2(C)CSC(=N2)c2csc(n2)CNC(=O)C[C@@H](/C=C/CCS)OC1=O` [LARGAZOLE THIOL], in series [2], the GI worked out at 277 nM. The inhibition entry in series [3], in series [4] and in series [5] was “inactive” each time.
